This note sets out measurements from ChEMBL document CHEMBL3865824, “New (E)-1-alkyl-1H-benzo[d]imidazol-2-yl)methylene)indolin-2-ones: Synthesis, in vitro cytotoxicity evaluation and apoptosis inducing studies” (Eur J Med Chem, 2016).

Data set [1] relates to MDA-MB-231. Description: Inhibition of F-actin polymerization in human MDA-MB-231 cells assessed as disruption of stress fibres at 1 to 4 uM after 12 hrs by rhodamine-phalloidin/hoechst […]-dual staining based confocal microscopic analysis. Type of data set: cell-based. The gist of the method: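 MDA-MB-231 cells (1×10^6/well) were grown on coverslips for 24 h, then exposed 12 h to 1, 2 and 4 μM. After a PBS wash and fixation in 4% paraformaldehyde, F-actin was stained with rhodamine-phalloidin and nuclei with Hoechst […]. Slides were mounted in anti-fade reagent and imaged by confocal microscopy (20× objective).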

Data set [2] deals with MDA-MB-231. Description: Induction of apoptosis in human MDA-MB-231 cells assessed as formation of horse-shoe shaped nuclei at 1 to 4 uM after 24 hrs by DAPI dye-based fluorescent microscopic analysis. It is filed as functional, cell-based. The gist of the method:
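MDA-MB-231 grown at 1×10^6 cells/well in 6-well plates and treated at 1.0, 2.0 or 4.0 µM for 24 h, with untreated controls. Cells washed twice with PBS, fixed in 4% paraformaldehyde and stained with 10 µg/mL DAPI. Nuclei examined by fluorescence microscopy (excitation 359 nm, emission 461 nm) at 200×.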

Data set [3] concerns MDA-MB-231. Description: Induction of superoxide production in human MDA-MB-231 cells after 48 hrs by mitoSOX red-probe based fluorescent microscopic analysis. Type of data set: functional, cell-based. An outline of the steps:
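Cells were seeded at 1×10^5/well in 24-well plates and left to adhere overnight, then treated at different concentrations (methods: medium removed after 24 h; legend: 48 h treatment). After a PBS wash, cells were loaded with MitoSOX Red in HBSS for 15 min at 37 °C, washed three times with PBS and imaged by fluorescence microscopy against DMSO control.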

Data set [4] relates to MDA-MB-231. The experiment in a line: Induction of apoptosis in human MDA-MB-231 cells assessed as viable cells at 4 uM after 24 hrs by Annexin V-FITC/propidium iodide-staining based FACS analysis (reference value: 89.5 %). Conditions: MDA-MB-231, 24 h, read-out: Activity. Type of data set: functional. Background: Flow cytometry measures light scatter and fluorescence of single cells or particles in a stream.

Data set [5] can be described thus: Cell cycle arrest in human MDA-MB-231 cells assessed as accumulation at S phase at 2 uM after 24 hrs by propidium iodide staining based FACS analysis (reference value: 24.6 %). Type of data set: functional. The gist of the method: (§1)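 MDA-MB-231 at 1×10^6 cells/well treated with 1, 2 or 4 µM for 24 h, with a DMSO control. Cells harvested by trypsin, washed with PBS and fixed in 70% ethanol for 30 min at 4 °C. Stained 15 min at room temperature in the dark with PI buffer containing Triton X and DNase-free RNase A. Analysed by flow cytometry; G0/G1, S and G2/M fractions quantified.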

Data set [6] is described as follows: Selectivity ratio of IC50 for human MCF10A cells to IC50 for human MDA-MB-231 cells. It is filed as ADME, cell-based, MCF-10A. Conditions: MCF10A cells versus MDA-MB-231 cells, read-out: Ratio IC50.
The test system of data set [7] is MDA-MB-231. The experiment in a line: Induction of apoptosis in human MDA-MB-231 cells assessed as formation of horse-shoe shaped nuclei at 2 uM after 24 hrs by AO/EB-dual staining based fluorescent microscopic analysis. Type of data set: functional, cell-based. An outline of the steps:
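MDA-MB-231 plated at 1×10^6 cells/mL and treated at 1, 2 or 4 µM, with a DMSO control. Incubation time is given as 48 h in the methods and 24 h in the figure legend. AO and EB added at 10 µg/mL each. Cells viewed within 10 min by fluorescence microscopy (excitation 488 nm, emission 550 nm) at 200×.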

Data set [8] has as its system MDA-MB-231. The experiment in a line: Induction of apoptosis in human MDA-MB-231 cells assessed as late apoptotic cells at 2 uM after 24 hrs by Annexin V-FITC/propidium iodide-staining based FACS analysis (reference value: 3.6 %). It is filed as functional.
A short description of data set [9]: Cell cycle arrest in human MDA-MB-231 cells assessed as accumulation at S phase at 4 uM after 24 hrs by propidium iodide staining based FACS analysis (reference value: 24.6 %). Type of data set: functional. The gist of the method: as §1
The nature of data set [10]: Selectivity ratio of IC50 for human MCF10A cells to IC50 for human DU145 cells. Conditions: MCF10A cells versus DU145 cells, read-out: Ratio IC50. Type of data set: ADME, cell-based, MCF-10A.
For data set [11], the system named is MDA-MB-231. Description: Induction of apoptosis in human MDA-MB-231 cells assessed as cell shrinkage at 1 to 4 uM after 24 hrs by phase contrast microscopic analysis. Type of data set: functional, cell-based. The gist of the method:
(§2)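 MDA-MB-231 treated at 1, 2 or 4 µM for 24 h. Morphology examined and photographed by phase contrast microscopy against untreated control cells.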

Data set [12] has as its system MDA-MB-231. Description: Induction of apoptosis in human MDA-MB-231 cells assessed as necrotic cells at 1 uM after 24 hrs by Annexin V-FITC/propidium iodide-staining based FACS analysis (reference value: 2.8 %). It is filed as functional.
Data set [13] in a line: Cytotoxicity against […] cells assessed as growth inhibition at 50 uM after 48 hrs by MTT assay relative to control. It is filed as functional. Conditions: Mus musculus, 4T1, 48 h; read-out: GI. The gist of the method: (§3)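 Cells grown in DMEM or MEM with 10% FBS at 37 °C, 5% CO2. Seeded at 1×10^4 cells/well, incubated 48 h, then exposed to compound for 48 h with vehicle control. MTT (5 mg/mL stock) added for 4 h; formazan dissolved in DMSO, absorbance read at 570 nm. Preliminary screen at 50 µM. Compounds giving >50% inhibition were tested for dose-response curves; IC50 derived by linear regression of % inhibition versus concentration. Mean of three independent experiments in triplicate.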
(Formazan colour is commonly taken as a measure of viable cells.)

Data set [14] in a line: Cell cycle arrest in human MDA-MB-231 cells assessed as accumulation at S phase at 1 uM after 24 hrs by propidium iodide staining based FACS analysis (reference value: 24.6 %). It is filed as functional. An outline of the steps: as §1
Data set [15] has as its system MDA-MB-231. Description: Induction of apoptosis in human MDA-MB-231 cells assessed as loss of mitochondrial membrane potential at 4 uM after 24 hrs by rhodamine-123 -based spectrofluorometric analysis relative to control. It is filed as functional. An outline of the steps:
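MDA-MB-231 cells were plated at 5×10^5 cells/mL in 6-well plates, left to adhere overnight, then treated 24 h at 1, 2 and 4 μM. Cells were trypsinized, washed in PBS and loaded with rhodamine-123 (10 μg/mL) in PBS for 30 min at room temperature. After two PBS washes, fluorescence was read by spectrofluorometer (ex 480/em 530 nm). Loss is expressed against control; three independent experiments in triplicate.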

Data set [16] has as its system MDA-MB-231. The experiment in a line: Induction of apoptosis in human MDA-MB-231 cells assessed as cell wall deformation at 1 to 4 uM after 24 hrs by phase contrast microscopic analysis. It is filed as functional, cell-based. The gist of the method:
as §2

Data set [17] in a line: Cytotoxicity against […] cells assessed as reduction in cell viability after 48 hrs by MTT assay. Type of data set: functional, cell-based. Conditions: 4T1, 48 h. An outline of the steps: as §3
The subject of data set [18] is MDA-MB-231. The experiment in a line: Induction of apoptosis in human MDA-MB-231 cells assessed as viable cells at 2 uM after 24 hrs by Annexin V-FITC/propidium iodide-staining based FACS analysis (reference value: 89.5 %). Type of data set: functional. Conditions: MDA-MB-231, 24 h, read-out: Activity.
Data set [19] relates to MDA-MB-231. Description: Induction of apoptosis in human MDA-MB-231 cells assessed as late apoptotic cells after 24 hrs by Annexin V-FITC/propidium iodide-staining based FACS analysis. Type of data set: functional, cell-based.
Data set [20] has as its system MDA-MB-231. The experiment in a line: Induction of apoptosis in human MDA-MB-231 cells assessed as decrease in Bcl2 expression after 24 hrs by Western blot analysis. Type of data set: functional, cell-based. An outline of the steps: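 MDA-MB-231 treated at 1, 2 or 4 µM for 24 h. Whole-cell extracts prepared in RIPA buffer. Blots probed with rabbit anti-caspase-3, anti-Bcl2 and anti-β-actin (1:1000) and anti-Bax (1:500), then HRP secondaries and ECL detection. Membranes stripped and reprobed. Bands quantified by densitometry as fold change versus control. Mean ± SEM, n=3.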

Active and inactive are the calls of the source. No cut-off for these calls is given here.

Usually IC50 stands for the midpoint of a concentration-inhibition curve. Regarding `CC(C)n1c(/C=C2/C(=O)Nc3ccc(Br)cc32)nc2ccccc21`, in [1], the inhibition result was “Active”. In addition, the result in data set [2], in [7], in data set [11] and in data set [16] was Active. Also, the Activity result in data set [3] was “Dose-dependent effect”; in data set [5], 17.7%; in [8] it was 4.4%; in data set [9], 11.3%; in [12], 3.4%; in [14], 20.8%. The Activity in data set [15] was 38.5%; in data set [19] it was “Dose-dependent effect”; in data set [20], “Dose-dependent effect”. Besides, in [4], the viability at 4 µM was determined as 65.3%. Also, the selectivity ratio in data set [6] turned out to be 17; in [10] it was 8. For the same compound, in data set [13], the inhibition of growth at 50 µM was greater than 50%. The IC50 in data set [17] amounted to 5.96 µM. Further, in [18], the viability at 2 µM stood at 73.6%.
